Source: ChEMBL document CHEMBL1138525 (J Med Chem, 2009)
The source made the active and inactive calls. The calls are words filed in the database; no cut-off is given here.

How the values were obtained:
Assay type in all cases: functional, cell-based
[1] = tested on: P2Y purinoceptor 2 (Homo sapiens), P41231 [R180A]; test: Agonist activity at N-terminal HA epitope-tagged human P2Y2 receptor R180A mutant expressed in human 1321N1 cells assessed as increase in intracellular calcium level relative to carbachol
Outline: (§1)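 Retrovirally transduced stable 1321N1 astrocytoma lines (wild-type lines of differing expression, or mutants) in suspension, loaded with Oregon Green BAPTA-1/AM for 1 h at room temperature. Cells were plated at 150000 per well in Krebs-HEPES pH 7.4 and held 20 min at 28 °C in the dark. Agonist was then injected, with fluorescence read at ex 485/em 520 nm for 60 × 0.4 s.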

P2Y purinoceptor 2 [2] = biological target: T1, P2Y purinoceptor 2 (Homo sapiens, UniProt P41231); test: Agonist activity at N-terminal HA epitope-tagged wild type 3 human P2Y2 receptor expressed in human 1321N1 cells assessed as increase in intracellular calcium level
Outline: (§2)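 Retrovirally transduced stable 1321N1 astrocytoma lines (wild-type lines of differing expression, or mutants) in suspension, loaded with Oregon Green BAPTA-1/AM for 1 h at room temperature. Cells were plated at 150000 per well in Krebs-HEPES pH 7.4 and held 20 min at 28 °C in the dark.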

P2Y purinoceptor 2 [3] = biological target: T1, P2Y purinoceptor 2; test: Agonist activity at N-terminal HA epitope-tagged wild type 1 human P2Y2 receptor expressed in human 1321N1 cells assessed as increase in intracellular calcium level; outline: as §1
1321-N1 = test: Effect on intracellular calcium level in non transfected human 1321N1 cells
P2Y purinoceptor 2 [4] = biological target: P2Y purinoceptor 2 (Homo sapiens, UniProt P41231, R177A/R180A); test: Agonist activity at N-terminal HA epitope-tagged human P2Y2 receptor R177A_R180A double mutant expressed in human 1321N1 cells assessed as increase in intracellular calcium level
Outline: (§3)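 1321N1 astrocytoma cells stably expressing mutant receptor (retroviral transfection, G418 selection), loaded with Oregon Green BAPTA-1/AM in Krebs-HEPES pH 7.4 for 1 h at room temperature. Plated at 150000 cells/well and held 20 min at 28 °C in the dark. Efficacy relative to 100 µM carbachol.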

P2Y purinoceptor 2 [5] = biological target: P2Y purinoceptor 2 (Homo sapiens, UniProt P41231, R177A); test: Agonist activity at N-terminal HA epitope-tagged human P2Y2 receptor R177A mutant expressed in human 1321N1 cells assessed as increase in intracellular calcium level; outline: as §3
[6] = tested on: P2Y purinoceptor 2 (Homo sapiens), P41231 [Y198A]; test: Agonist activity at N-terminal HA epitope-tagged human P2Y2 receptor Y198A mutant expressed in human 1321N1 cells assessed as increase in intracellular calcium level relative to carbachol; outline: as §1
P2Y purinoceptor 2 [7] = biological target: P2Y purinoceptor 2 (Homo sapiens, UniProt P41231, R180A); test: Agonist activity at N-terminal HA epitope-tagged human P2Y2 receptor R180A mutant expressed in human 1321N1 cells assessed as increase in intracellular calcium level; outline: as §3
P2Y purinoceptor 2 [8] = biological target: P2Y purinoceptor 2 (Homo sapiens, UniProt P41231, Y198A); test: Agonist activity at N-terminal HA epitope-tagged human P2Y2 receptor Y198A mutant expressed in human 1321N1 cells assessed as increase in intracellular calcium level; outline: as §3
P2Y purinoceptor 2 [9] = biological target: T1, P2Y purinoceptor 2; test: Agonist activity at N-terminal HA epitope-tagged wild type 4 human P2Y2 receptor expressed in human 1321N1 cells assessed as increase in intracellular calcium level relative to carbachol; outline: as §1
P2Y purinoceptor 2 [10] = biological target: P2Y purinoceptor 2 (Homo sapiens, UniProt P41231, R194H); test: Agonist activity at N-terminal HA epitope-tagged human P2Y2 receptor R194H mutant expressed in human 1321N1 cells assessed as increase in intracellular calcium level; outline: as §3
[11] = tested on: P2Y purinoceptor 2 (Homo sapiens), P41231 [Y118A]; test: Agonist activity at N-terminal HA epitope-tagged human P2Y2 receptor Y118A mutant expressed in human 1321N1 cells assessed as increase in intracellular calcium level relative to carbachol; outline: as §1
[12] = tested on: P2Y purinoceptor 2 (Homo sapiens), P41231 [Y114A]; test: Agonist activity at N-terminal HA epitope-tagged human P2Y2 receptor Y114A mutant expressed in human 1321N1 cells assessed as increase in intracellular calcium level relative to carbachol; outline: as §1
P2Y purinoceptor 2 [13] = biological target: T1, P2Y purinoceptor 2; test: Agonist activity at N-terminal HA epitope-tagged wild type human P2Y2 receptor expressed in human 1321N1 cells assessed as increase in intracellular calcium level; outline: as §1
P2Y purinoceptor 2 [14] = biological target: P2Y purinoceptor 2 (Homo sapiens, UniProt P41231, R272A); test: Agonist activity at N-terminal HA epitope-tagged human P2Y2 receptor R272A mutant expressed in human 1321N1 cells assessed as increase in intracellular calcium level; outline: as §3
[15] = tested on: P2Y purinoceptor 2 (Homo sapiens), P41231 [S296A]; test: Agonist activity at N-terminal HA epitope-tagged human P2Y2 receptor S296A mutant expressed in human 1321N1 cells assessed as increase in intracellular calcium level relative to carbachol; outline: as §1
[16] = tested on: P2Y purinoceptor 2 (Homo sapiens), P41231 [R194H]; test: Agonist activity at N-terminal HA epitope-tagged human P2Y2 receptor R194H mutant expressed in human 1321N1 cells assessed as increase in intracellular calcium level relative to carbachol; outline: as §1
P2Y purinoceptor 2 [17] = biological target: P2Y purinoceptor 2 (Homo sapiens, UniProt P41231, Y114A); test: Agonist activity at N-terminal HA epitope-tagged human P2Y2 receptor Y114A mutant expressed in human 1321N1 cells assessed as increase in intracellular calcium level; outline: as §3
P2Y purinoceptor 2 [18] = biological target: T1, P2Y purinoceptor 2; test: Agonist activity at N-terminal HA epitope-tagged wild type 3 human P2Y2 receptor expressed in human 1321N1 cells assessed as increase in intracellular calcium level relative to carbachol; outline: as §1
[19] = tested on: P2Y purinoceptor 2 (Homo sapiens), P41231 [C278S]; test: Agonist activity at N-terminal HA epitope-tagged human P2Y2 receptor C278S mutant expressed in human 1321N1 cells assessed as increase in intracellular calcium level relative to carbachol; outline: as §1
P2Y purinoceptor 2 [20] = biological target: P2Y purinoceptor 2 (Homo sapiens, UniProt P41231, C278S); test: Agonist activity at N-terminal HA epitope-tagged human P2Y2 receptor C278S mutant expressed in human 1321N1 cells assessed as increase in intracellular calcium level; outline: as §3
[21] = tested on: P2Y purinoceptor 2 (Homo sapiens), P41231 [R177A,R180A]; test: Agonist activity at N-terminal HA epitope-tagged human P2Y2 receptor R177A_R180A double mutant expressed in human 1321N1 cells assessed as increase in intracellular calcium level relative to carbachol; outline: as §1
[22] = tested on: P2Y purinoceptor 2 (Homo sapiens), P41231 [R272A]; test: Agonist activity at N-terminal HA epitope-tagged human P2Y2 receptor R272A mutant expressed in human 1321N1 cells assessed as increase in intracellular calcium level relative to carbachol; outline: as §1
P2Y purinoceptor 2 [23] = biological target: P2Y purinoceptor 2 (Homo sapiens, UniProt P41231, Y118A); test: Agonist activity at N-terminal HA epitope-tagged human P2Y2 receptor Y118A mutant expressed in human 1321N1 cells assessed as increase in intracellular calcium level; outline: as §3
[24] = tested on: P2Y purinoceptor 2 (Homo sapiens), P41231 [R177A]; test: Agonist activity at N-terminal HA epitope-tagged human P2Y2 receptor R177A mutant expressed in human 1321N1 cells assessed as increase in intracellular calcium level relative to carbachol; outline: as §1
P2Y purinoceptor 2 [25] = biological target: P2Y purinoceptor 2 (Homo sapiens, UniProt P41231, S296A); test: Agonist activity at N-terminal HA epitope-tagged human P2Y2 receptor S296A mutant expressed in human 1321N1 cells assessed as increase in intracellular calcium level; outline: as §2
P2Y purinoceptor 2 [26] = biological target: T1, P2Y purinoceptor 2; test: Agonist activity at N-terminal HA epitope-tagged wild type 4 human P2Y2 receptor expressed in human 1321N1 cells assessed as increase in intracellular calcium level; outline: as §2

T1 sequence (P41231 whole entry): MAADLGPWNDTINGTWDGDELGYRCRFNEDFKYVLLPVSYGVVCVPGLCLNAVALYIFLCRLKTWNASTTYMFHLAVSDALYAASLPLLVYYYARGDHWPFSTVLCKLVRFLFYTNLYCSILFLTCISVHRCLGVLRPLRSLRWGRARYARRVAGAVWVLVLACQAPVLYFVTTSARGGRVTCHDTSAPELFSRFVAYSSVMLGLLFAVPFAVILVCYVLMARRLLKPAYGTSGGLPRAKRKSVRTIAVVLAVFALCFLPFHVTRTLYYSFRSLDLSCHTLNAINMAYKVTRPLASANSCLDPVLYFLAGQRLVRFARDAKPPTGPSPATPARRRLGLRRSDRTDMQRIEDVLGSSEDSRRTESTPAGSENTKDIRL
Sequence of P2Y purinoceptor 2 (Homo sapiens, UniProt P41231, R180A) (P41231 whole entry R180A): as the sequence (P41231 whole entry) above, with R180A counted along it
Sequence of P2Y purinoceptor 2 (Homo sapiens), P41231 [R180A] (P41231 whole entry R180A): as the sequence (P41231 whole entry) above, with R180A counted along it
Sequence of P2Y purinoceptor 2 (Homo sapiens), P41231 [R194H] (P41231 whole entry R194H): as the sequence (P41231 whole entry) above, with R194H counted along it
Sequence of P2Y purinoceptor 2 (Homo sapiens, UniProt P41231, R194H) (P41231 whole entry R194H): as the sequence (P41231 whole entry) above, with R194H counted along it
Sequence of P2Y purinoceptor 2 (Homo sapiens), P41231 [R177A] (P41231 whole entry R177A): as the sequence (P41231 whole entry) above, with R177A counted along it
Sequence of P2Y purinoceptor 2 (Homo sapiens, UniProt P41231, R177A) (P41231 whole entry R177A): as the sequence (P41231 whole entry) above, with R177A counted along it
Sequence of P2Y purinoceptor 2 (Homo sapiens), P41231 [S296A] (P41231 whole entry S296A): as the sequence (P41231 whole entry) above, with S296A counted along it
Sequence of P2Y purinoceptor 2 (Homo sapiens, UniProt P41231, S296A) (P41231 whole entry S296A): as the sequence (P41231 whole entry) above, with S296A counted along it
Sequence of P2Y purinoceptor 2 (Homo sapiens, UniProt P41231, C278S) (P41231 whole entry C278S): as the sequence (P41231 whole entry) above, with C278S counted along it
Sequence of P2Y purinoceptor 2 (Homo sapiens), P41231 [C278S] (P41231 whole entry C278S): as the sequence (P41231 whole entry) above, with C278S counted along it
Sequence of P2Y purinoceptor 2 (Homo sapiens, UniProt P41231, Y114A) (P41231 whole entry Y114A): as the sequence (P41231 whole entry) above, with Y114A counted along it
Sequence of P2Y purinoceptor 2 (Homo sapiens), P41231 [Y114A] (P41231 whole entry Y114A): as the sequence (P41231 whole entry) above, with Y114A counted along it
Sequence of P2Y purinoceptor 2 (Homo sapiens), P41231 [Y198A] (P41231 whole entry Y198A): as the sequence (P41231 whole entry) above, with Y198A counted along it
Sequence of P2Y purinoceptor 2 (Homo sapiens, UniProt P41231, Y198A) (P41231 whole entry Y198A): as the sequence (P41231 whole entry) above, with Y198A counted along it
Sequence of P2Y purinoceptor 2 (Homo sapiens), P41231 [Y118A] (P41231 whole entry Y118A): as the sequence (P41231 whole entry) above, with Y118A counted along it
Sequence of P2Y purinoceptor 2 (Homo sapiens, UniProt P41231, Y118A) (P41231 whole entry Y118A): as the sequence (P41231 whole entry) above, with Y118A counted along it
Sequence of P2Y purinoceptor 2 (Homo sapiens), P41231 [R177A,R180A] (P41231 whole entry R177A/R180A): as the sequence (P41231 whole entry) above, with R177A, R180A counted along it
Sequence of P2Y purinoceptor 2 (Homo sapiens, UniProt P41231, R177A/R180A) (P41231 whole entry R177A/R180A): as the sequence (P41231 whole entry) above, with R177A, R180A counted along it
Sequence of P2Y purinoceptor 2 (Homo sapiens, UniProt P41231, R272A) (P41231 whole entry R272A): as the sequence (P41231 whole entry) above, with R272A counted along it
Sequence of P2Y purinoceptor 2 (Homo sapiens), P41231 [R272A] (P41231 whole entry R272A): as the sequence (P41231 whole entry) above, with R272A counted along it

Efficacy [1]: 130% | EC50 (P2Y purinoceptor 2 [2]): 80.4 nM | EC50 (P2Y purinoceptor 2 [3]): 781 nM | EC50 (P2Y purinoceptor 2 [4]): 123 nM | EC50 (P2Y purinoceptor 2 [5]): 50.1 nM | Efficacy [6]: 128% | EC50 (P2Y purinoceptor 2 [7]): 138 nM | EC50 (P2Y purinoceptor 2 [8]): 108 nM | Efficacy (P2Y purinoceptor 2 [9]): 138% | EC50 (P2Y purinoceptor 2 [10]): 121 nM | Efficacy [11]: 43% | Efficacy [12]: 107% | Activity (P2Y purinoceptor 2 [13]): Dose-dependent effect | EC50 (P2Y purinoceptor 2 [14]): 20600 nM | Efficacy [15]: 3% | Efficacy [16]: 127% | EC50 (P2Y purinoceptor 2 [17]): 37.2 nM | Efficacy (P2Y purinoceptor 2 [18]): 100% | Efficacy [19]: 86% | EC50 (P2Y purinoceptor 2 [20]): 2090 nM | Efficacy [21]: 109% | Efficacy [22]: 99% | EC50 (P2Y purinoceptor 2 [23]): 157 nM | Efficacy [24]: 133% | EC50 (P2Y purinoceptor 2 [25]): > 300000 nM | EC50 (P2Y purinoceptor 2 [26]): 59 nM
Structure (SMILES): O=c1ccn([C@@H]2O[C@H](COP(=O)(O)OP(=O)(O)OP(=O)(O)O)[C@@H](O)[C@H]2O)c(=O)[nH]1 [URIDINE TRIPHOSPHATE]
Activity (1321-N1): inactive
